In brackets after ≈: the same amount, converted by molar mass. Where a SMILES comes first, the peptide text is derived from it.
Assays:
[1] = Therapeutic index, ratio of MHC10 for hemolytic activity in human RBC to MIC95 against methicillin-resistant Staphylococcus aureus ATCC 43300; format: toxicity; details: human red blood cells (erythrocytes), read-out: TI
Outline: (§1)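 Therapeutic index = MHC divided by MIC. MHC is the lowest concentration giving >10% lysis of human RBC (1 h, 37 °C, 1-128 µM, A576). MIC is 95% growth inhibition by broth microdilution: bacteria in MHB 24 h at 37 °C; Candida in MOPS-buffered RPMI 1640 at (0.5–1) × 10^3 CFU mL−1, 48 h at 28 °C.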

Staphylococcus aureus [2] = test: Antibacterial activity against Staphylococcus aureus ATCC 29213 measured after 18 to 24 hrs in presence of KCl; format: functional
[3] = Therapeutic index, ratio of MHC10 for hemolytic activity in human RBC to MIC95 against Candida tropicalis cgmcc2.1975; format: toxicity; details: human red blood cells (erythrocytes), read-out: TI; outline: as §1
Staphylococcus aureus [4] = test: Antibacterial activity against Staphylococcus aureus ATCC 29213 measured after 18 to 24 hrs in presence of NH4Cl; format: functional
Outline: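 MIC broth microdilution (MHB, 0.2% BSA peptide diluent, A492, 95% inhibition) run in the presence of physiological salts at final concentrations of 6 μM NH4Cl or 8 μM ZnCl2. Three independent assays, each with three technical replicates.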

[5] = Antibacterial activity against Salmonella pullorum ATCC 7913 measured after 24 hrs; format: functional, Salmonella enterica subsp. enterica serovar Pullorum; details: Salmonella enterica, ATCC 7913, 24 h
Outline: (§2)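 Broth microdilution adapted from NCCLS. Mid-log bacteria were diluted in MHB to a final (0.5–1) × 10^5 CFU mL−1. Peptides were serially diluted in 0.2% BSA and mixed with an equal volume of cells. After 24 h at 37 °C, MIC was read at A492 as the lowest concentration inhibiting 95% of growth. At least three independent experiments, each with three technical replicates.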

[6] = Therapeutic index, ratio of MHC10 for hemolytic activity in human RBC to MIC95 against Staphylococcus aureus ATCC 25923; format: toxicity; details: human red blood cells (erythrocytes), read-out: TI; outline: as §1
[7] = Therapeutic index, ratio of MHC10 for hemolytic activity in human RBC to MIC95 against Escherichia coli ATCC 25922; format: toxicity; details: human red blood cells (erythrocytes), pooled result: one value given for 9 cell lines, strains, targets or settings, read-out: TI; outline: as §1
Escherichia coli [8] = test: Antibacterial activity against Escherichia coli ATCC 25922 measured after 18 to 24 hrs in presence of MgCl2; format: functional
[9] = test system: Staphylococcus epidermidis; test: Antibacterial activity against Staphylococcus epidermidis ATCC 12228 measured after 24 hrs; format: functional; details: ATCC 12228, 24 h; outline: as §2
[10] = Conformational stability in 50% trifluoro-ethyl alcohol assessed as alpha-helical structural propensity by measuring absorption spectra at minimum dichroic band at 35 uM by CD spectra analysis; format: physicochemical
Outline: (§3)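 CD spectra from 190 to 250 nm of peptide at 35 μM in 10 mM PBS, 30 mM SDS micelles or 50% TFE, recorded in a 1.0-mm quartz cell. Ellipticity was converted to mean residue ellipticity. Three independent scans, each averaged over more than 3 runs.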

[11] = Therapeutic index, ratio of MHC10 for hemolytic activity in human RBC to MIC95 against Candida parapsilosis cgmcc2.3989; format: toxicity; details: human red blood cells (erythrocytes), read-out: TI; outline: as §1
Candida albicans [12] = test: Antifungal activity against Candida albicans cgmcc2.2086 measured after 48 hrs in presence of MgCl by broth microdilution method; format: functional; details: cgmcc2.2086, 48 h
[13] = Therapeutic index, ratio of MHC10 for hemolytic activity in human RBC to MIC95 against Candida albicans cgmcc2.2086; format: toxicity; details: human red blood cells (erythrocytes), read-out: TI; outline: as §1
Escherichia coli [14] = test: Antibacterial activity against Escherichia coli ATCC 25922 measured after 18 to 24 hrs in presence of CaCl2; format: functional
Staphylococcus aureus [15] = test: Antibacterial activity against Staphylococcus aureus ATCC 29213 measured after 18 to 24 hrs in presence of MgCl2; format: functional
Escherichia coli [16] = test: Antibacterial activity against Escherichia coli ATCC 25922 measured after 18 to 24 hrs in presence of ZnCl2; format: functional
[17] = Cytotoxicity against mouse RAW264.7 cells assessed as cell viability at 2 to 64 uM measured after 18 to 24 hrs by MTT assay relative to control; format: cell-based; details: RAW264.7 cells, read-out: Activity
Outline: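 MTT assay: RAW264.7 cells seeded at 1.0–2.0×10^4 per well and exposed to peptide (2–64 µM) for 18–24 h at 37 °C in 5% CO2. MTT (0.5 mg/mL) added for 4 h, formazan dissolved in DMSO, read at 570 nm. At least three independent experiments with triplicate wells.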

[18] = Conformational stability in pH 7.4 sodium phosphate buffer assessed as absorption spectra at minimum dichroic band at 35 uM by CD spectra analysis; format: physicochemical; details: pH 7.4, 35 µM; outline: as §3
Pseudomonas aeruginosa = test: Antibacterial activity against Pseudomonas aeruginosa ATCC 27853 measured after 24 hrs; format: functional; details: ATCC 27853, 24 h; outline: as §2
Escherichia coli [19] = test: Antibacterial activity against Escherichia coli ATCC 25922 measured after 24 hrs; format: functional; details: ATCC 25922, 24 h; outline: as §2
Candida albicans [20] = test: Antifungal activity against Candida albicans cgmcc2.2086 measured after 48 hrs in presence of KCl by broth microdilution method; format: functional; details: cgmcc2.2086, 48 h
Escherichia coli [21] = test: Antibacterial activity against Escherichia coli K88 measured after 24 hrs; format: functional; details: K88, 24 h; outline: as §2
Staphylococcus aureus [22] = test: Bactericidal activity against methicillin-resistant Staphylococcus aureus ATCC 43300 incubated for 24 hrs followed by replating on agar plate and measured after overnight incubation; format: functional; details: ATCC 43300, 24 h, read-out: MBC>99.9
Outline: (§4)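 After the 24 h, 37 °C MHB microdilution MIC assay, 50 μL from each well was plated on agar and incubated overnight. MBC taken as lowest peptide concentration killing >99.9% of cells. At least three independent experiments, each with three technical replicates.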

Escherichia coli [23] = test: Bactericidal activity against Escherichia coli UB1005 incubated for 24 hrs followed by replating on agar plate and measured after overnight incubation; format: functional; details: UB1005, 24 h, read-out: MBC>99.9
Outline: (§5)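 Mid-log bacteria diluted in MHB to (0.5–1) × 10^5 CFU/mL and mixed 1:1 with peptide serially diluted in 0.2% BSA. After 24 h at 37 °C, 50 μL of each mixture was plated on agar and incubated overnight. MBC taken as the lowest concentration killing >99.9% of cells. At least three independent experiments, each with three technical replicates.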

Staphylococcus aureus [24] = test: Bactericidal activity against Staphylococcus aureus ATCC 29213 incubated for 24 hrs followed by replating on agar plate and measured after overnight incubation; format: functional; details: ATCC 29213, 24 h, read-out: MBC>99.9; outline: as §4
Escherichia coli [25] = test: Bactericidal activity against Escherichia coli K88 incubated for 24 hrs followed by replating on agar plate and measured after overnight incubation; format: functional; details: K88, 24 h, read-out: MBC>99.9; outline: as §5
Salmonella typhimurium = test: Bactericidal activity against Salmonella typhimurium ATCC 14028 incubated for 24 hrs followed by replating on agar plate and measured after overnight incubation; format: functional, Salmonella enterica subsp. enterica serovar Typhimurium; details: Salmonella enterica, ATCC 14028, 24 h; read-out: MBC>99.9; outline: as §5

| Compound | selectivity ratio [1] | MIC95 (Staphylococcus aureus [2]) [µM] | selectivity ratio [3] | MIC95 (Staphylococcus aureus [4]) [µM] | MIC95 [5] [µM] | selectivity ratio [6] | selectivity ratio [7] | MIC95 (Escherichia coli [8]) [µM] | MIC95 [9] [µM] | selectivity ratio [11] | MIC95 (Candida albicans [12]) [µM] | selectivity ratio [13] | MIC95 (Escherichia coli [14]) [µM] | MIC95 (Staphylococcus aureus [15]) [µM] | MIC95 (Escherichia coli [16]) [µM] | viability at up to 64 µM [17] [%] | Wavelength of minimum CD band [18] [nm] | MIC95 (Pseudomonas aeruginosa) [µM] | MIC95 (Escherichia coli [19]) [µM] | MIC95 (Candida albicans [20]) [µM] | further results |
| --- | --- | --- | --- | --- | --- | --- | --- | --- | --- | --- | --- | --- | --- | --- | --- | --- | --- | --- | --- | --- | --- |
| H-AARIILRDRFR-NH2 | 2 | > 128 | 2 | > 128 | > 128 | 2 | 2 | > 128 | > 128 | 2 | > 128 | 2 | > 128 | > 128 | > 128 | 90 to 100 | 200 | > 128 | ≥ 128 | > 128 | Activity [10]: 208 to 222 nm; MIC95 (Escherichia coli [21]): > 128 µM |
| H-AAKIILNPKFR-NH2 | 2 | > 128 | 2 | > 128 | > 128 | 2 | 2 | > 128 | > 128 | 2 | > 128 | 2 | > 128 | > 128 | > 128 | 90 to 100 | 200 | > 128 | > 128 | > 128 | Stability [10]: Unstable; MIC95 (Escherichia coli [21]): > 128 µM |
| H-AARIILRFRFR-NH2 | 128 | 2 | 50.8 | 2 | 4 | 128 | 43.5 | 32 | 2 | 50.8 | 16 | 50.8 | 32 | 2 | 4 | 90 to 100 | 200 | > 128 | 8 | 8 | MBC (Staphylococcus aureus [22]): 4 µM; MBC (Escherichia coli [23]): 8 µM; Activity [10]: 208 to 222 nm; MBC (Staphylococcus aureus [24]): 4 µM; MBC (Escherichia coli [25]): 8 µM; MBC (Salmonella typhimurium): 8 µM; MIC95 (Escherichia coli [21]): 4 µM |
| CC[C@H](C)[C@H](NC(=O)[C@H](CCCCN)NC(=O)[C@H](C)NC(=O)[C@H](C)N)C(=O)N[C@H](C(=O)N[C@@H](CC(C)C)C(=O)N[C@@H](CC(N)=O)C(=O)N1CCC[C@H]1C(=O)N[C@@H](CCCCN)C(=O)N[C@@H](Cc1ccccc1)C(=O)N[C@@H](CCCNC(=N)N)C(=O)N[C@@H](CS)C(=O)N[C@@H](CCCCN)C(=O)N[C@@H](C)C(=O)N[C@@H](C)C(=O)N[C@@H](Cc1ccccc1)C(=O)N[C@@H](CS)C(N)=O)[C@@H](C)CC (H-AAKIILNPKFRCKAAFC-NH2) | 0.3 | > 128 | 0.25 | > 128 | 64 (≈ 121 µg/mL) | 0.3 | 0.5 | 64 | > 128 | 0.25 | > 128 | 0.25 | > 128 | > 128 | 64 | 90 to 100 | 200 | > 128 | 32 (≈ 60.6 µg/mL) | > 128 | MBC (Escherichia coli [23]): 128 µM (≈ 242 µg/mL); Stability [10]: Unstable; MBC (Escherichia coli [25]): 64 µM (≈ 121 µg/mL); MBC (Salmonella typhimurium): 128 µM (≈ 242 µg/mL); MIC95 (Escherichia coli [21]): 32 µM (≈ 60.6 µg/mL) |
